The values below come from ChEMBL document CHEMBL4477197, “Antitumor Activity of Spicatoside A by Modulation of Autophagy and Apoptosis in Human Colorectal Cancer Cells” (J Nat Prod, 2016).

Activity calls are given as the source filed them. No cut-off for these calls is given here.

In one data set the test system is MDA-MB-231. Nature of the data set: Antiproliferative activity against human MDA-MB-231 cells after 24 to 72 hrs by SRB assay. Format: functional, cell-based. The essentials: (§1)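 Cells from ATCC were grown at 37 °C in 5% CO2, in RPMI 1640 (A549, HCT116, SNU-638) or DMEM (MDA-MB-231, SK-HEP-1, MRC5) with 10% FBS. They were seeded at 6 × 10^3 cells/well for 24 h, then exposed for 72 h. Cells were TCA-fixed, stained with 0.4% SRB, and read at 515 nm against day-zero plates. IC50 came from nonlinear regression, as means ± SD.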

The subject of a further data set is SK-HEP1. Nature of the data set: Antiproliferative activity against human SKHEP1 cells after 24 to 72 hrs by SRB assay. Format: functional, cell-based. An outline of the steps:
as §1

For data set [1], the system named is HCT-116. Nature of the data set: Growth inhibition of human HCT116 cells after 24 hrs by SRB assay. It is filed as functional, cell-based. An outline of the steps:
(§2)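 SRB assay. Cells were seeded at 6 × 10^3/well, grown 24 h, then fixed as day-zero controls or treated 24 or 48 h. They were fixed with 10% TCA and stained with 0.4% SRB in 1% acetic acid; dye was dissolved in 10 mM Tris pH 10.0 and read at 515 nm. Proliferation was normalized to day zero and control, and IC50 came from nonlinear regression. n = 3.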

Data set [2] deals with HCT-116. Nature of the data set: Induction of autophagy in human HCT116 cells assessed as formation of acidic vesicular organelles at 20 uM after 24 hrs by acridine orange staining based assay relative to control. Format: functional, cell-based. The essentials:
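Cells were seeded at 1 × 10^5/well, grown 24 h, then treated 24 h with 20 μM compound, 2.5 nM bafilomycin A1, or both. They were stained with acridine orange (2 μg/mL) for 15 min and washed in DPBS. AO-positive cells were quantified by high-content imaging and expressed as an index versus vehicle. Triplicates.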

In data set [3] the test system is HCT-116. Nature of the data set: Induction of autophagy in human HCT116 cells assessed as accumulation of beclin 1 after 24 hrs by Western blot analysis. Format: functional, cell-based. An outline of the steps:
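HCT116 cells were cultured 24 h with the indicated concentrations. Lysates were made in SDS buffer with NaF and orthovanadate and quantified by BCA; 10–30 μg protein was separated by 6–15% SDS-PAGE and transferred to PVDF. After 5% BSA blocking, blots were probed for LC3-II, beclin 1, p62, LAMP1 and cathepsin D, with ECL detection.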

The nature of data set [4]: Inhibition of PI3K/Akt/mTOR in human HCT116 cells assessed as downregulation of PI3K p85 at 10 to 30 uM after 24 hrs by Western blot analysis. Format: cell-based. An outline of the steps:
(§3)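 HCT116 cells (RPMI 1640, 10% FBS, 37 °C, 5% CO2) exposed to the compound for 24 h, then lysed in 2× SDS sample buffer with NaF and orthovanadate and boiled. BCA-normalised protein (10−30 μg) run on 6−15% SDS-PAGE and blotted to PVDF. Blocked in 5% BSA/PBS-Tween, probed for PI3K, PTEN, Akt and mTOR, and detected by ECL. Blots are representative of three determinations.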

Data set [5] is described as follows: Inhibition of PI3K/Akt/mTOR in human HCT116 cells assessed as suppression of Akt phosphorylation at Ser473 at 10 to 30 uM after 24 hrs by Western blot analysis. It is filed as cell-based. An outline of the steps: as §3
Data set [6] has as its target c-Jun N-terminal kinase, JNK (Homo sapiens) (UniProt P45983+P53779+P45984). Nature of the data set: Activation of JNK in human HCT116 cells after 24 hrs by Western blot analysis. It is filed as cell-based.
In data set [7] the test system is HCT-116. Nature of the data set: Growth inhibition of human HCT116 cells after 48 hrs by SRB assay. Format: functional, cell-based. The essentials: as §2
Data set [8] has as its system HCT-116. Nature of the data set: Induction of apoptosis in human HCT116 cells assessed as cell rounding after 48 hrs. It is filed as functional, cell-based.
Data set [9] has as its system HCT-116. Nature of the data set: Induction of apoptosis in human HCT116 cells assessed as cell shrinkage after 48 hrs. Format: functional, cell-based.
The test system of data set [10] is HCT-116. Nature of the data set: Induction of apoptosis in human HCT116 cells at 20 uM after 48 hrs by Annexin V-FITC/propidium iodide staining based flow cytometry. Format: functional. An outline of the steps: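 HCT116 cells were treated 48 h, then resuspended in binding buffer at 1 × 10^6 cells/mL. They were stained with annexin V-FITC and PI for 20 min at room temperature in the dark, diluted and analyzed immediately by flow cytometry for annexin V-positive cells. n = 3.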

Data set [11] deals with HCT-116. Nature of the data set: Induction of apoptosis in human HCT116 cells assessed as activation of caspase 3 at 10 to 30 uM after 48 hrs by Western blot analysis. It is filed as functional, cell-based. The essentials:
(§4)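 HCT116 cells were treated with the indicated concentrations for 48 h. Lysates were prepared in SDS sample buffer and 10–30 μg protein was separated by SDS-PAGE, blotted to PVDF and blocked in 5% BSA. Cleaved caspase-8, -9, -3 and PARP were detected by ECL.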

The subject of data set [12] is HCT-116. Nature of the data set: Induction of apoptosis in human HCT116 cells assessed as activation of caspase 8 at 10 to 30 uM after 48 hrs by Western blot analysis. It is filed as functional, cell-based. An outline of the steps: as §4
Data set [13] concerns HCT-116. Nature of the data set: Induction of apoptosis in human HCT116 cells assessed as activation of PARP cleavage at 10 to 30 uM after 48 hrs by Western blot analysis. It is filed as functional, cell-based. The essentials: as §4
In data set [14] the test system is HCT-116. Nature of the data set: Induction of apoptosis in human HCT116 cells assessed as downregulation of Bcl-2 levels at 10 to 30 uM after 48 hrs by Western blot analysis. Format: functional, cell-based.
In data set [15] the test system is HCT-116. Nature of the data set: Induction of apoptosis in human HCT116 cells assessed as increase in t-BID levels after 48 hrs by Western blot analysis. Format: functional, cell-based.
The subject of data set [16] is HCT-116. Nature of the data set: Induction of apoptosis in human HCT116 cells assessed as increase in cytochrome c levels in cytosol after 48 hrs by Western blot analysis. Format: functional, cell-based.
In data set [17] the test system is HCT-116. Nature of the data set: Induction of autophagy in human HCT116 cells assessed as increase in beclin 1 expression at 30 uM at 24 hrs by Western blot analysis. It is filed as functional, cell-based.
The test system of data set [18] is HCT-116. Nature of the data set: Antitumor activity against human HCT116 cells xenografted in BALB/c-nu mouse assessed as inhibition of tumor volume at 2.5 mg/kg, ip administered three times per week for 28 days measured every 3 to 4 days of dosing relative to control. Particulars: HCT-116, ip. It is filed as functional. The essentials:
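HCT116 cells (2 × 106 in 200 μL medium) injected subcutaneously into the right flank of nude mice; at ~200 mm3, mice randomized into groups of five. Compound at 2.5 or 5 mg/kg, dissolved in normal saline with 0.5% Tween 80, given ip three times weekly for 28 days; vehicle controls got equal volume. Tumor volume measured by caliper every 3–4 days.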

A short description of data set [19]: Toxicity in BALB/c-nu mouse xenografted with human HCT116 cells assessed as change in body weight at 2.5 to 5 mg/kg, ip administered three times per week for 28 days measured during compound dosing relative to control. It is filed as organism-based. Particulars: in vivo, 672 h. An outline of the steps:
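Nude mice carried subcutaneous flank HCT116 implants (2 × 10^6 cells in 200 μL medium). At about 200 mm3 they were randomised into groups of five. Compound at 2.5 or 5 mg/kg in saline with 0.5% Tween 80 was given ip three times weekly for 4 weeks; controls received vehicle. Body weight was monitored throughout for toxicity.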

With `C[C@H]1CC[C@@]2(OC1)O[C@H]1C[C@H]3[C@@H]4CC=C5C[C@@H](O)C[C@@H](O[C@@H]6O[C@H](C)[C@H](O)[C@H](O[C@@H]7OC[C@@H](O)[C@H](O)[C@H]7O)[C@H]6O[C@@H]6O[C@H](CO)[C@@H](O)[C@H](O)[C@H]6O)[C@]5(C)[C@H]4CC[C@]3(C)[C@H]1[C@@H]2C`, the 50% inhibitory concentration (IC50) in the data set with MDA-MB-231 was determined as 29.6 µM; in the data set with SK-HEP1 it was 15.5 µM; in the data set with HCT-116 [1] (HCT-116, 24 h) it was 28.9 µM; with HCT-116 [7] (HCT-116, 48 h), 20.9 µM. For the same compound, the “growth inhibition (GI)” value in the data set with HCT-116 [1] and with HCT-116 [7] was “Dose-dependent effect” throughout. The result in the data set on HCT-116 [2], in the data set on HCT-116 [8], in the data set on HCT-116 [9], with HCT-116 [11], with HCT-116 [12] and in the data set with HCT-116 [13] was Active. Moreover, the result in the data set with HCT-116 [14] and in the data set on HCT-116 [17] was Active. Also, the Activity entry was “Dose-dependent effect” in the data set on HCT-116 [3]; 18.58% with HCT-116 [10]; “Dose-dependent effect” in the data set with HCT-116 [15]; “Dose-dependent effect” with HCT-116 [16]; “Non-Toxic” in data set [19]. Besides, the inhibition entry in data set [4] and in data set [5] was “Active” each time. The result in data set [6] was inactive. For the same compound, the inhibition in vivo at 2.5 mg/kg with HCT-116 [18] was determined as 38.8%.
